{"source": "ChEMBL document CHEMBL1150593", "about": "“Biologically active polyketide metabolites from an undetermined fungicolous hyphomycete resembling Cladosporium” (2002)", "key": {"Fusarium verticillioides": {"tested_on": "Fusarium verticillioides", "experiment": "Antimicrobial activity against Fusarium verticillioides NRRL 25457 at 250 ug/disk by standard agar diffusion assay", "type": "functional, organism-based"}, "Aspergillus flavus": {"tested_on": "Aspergillus flavus", "experiment": "Antimicrobial activity against Aspergillus flavus NRRL 6541 at 250 ug/disk by standard agar diffusion assay", "type": "functional, organism-based"}, "Bacillus subtilis": {"tested_on": "Bacillus subtilis", "experiment": "Antimicrobial activity against Bacillus subtilis ATCC 6051 at 200 ug/disk by standard agar diffusion assay", "type": "functional", "conditions": "read-out: IZ", "how_it_was_run": "(§1)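 Agar diffusion (disk) assay with 200 µg of compound applied per disk against the bacterial strain. The same panel at this loading also included Candida albicans ATCC 90029. Read-out was the zone of growth inhibition, recorded in mm.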"}, "Staphylococcus aureus": {"tested_on": "Staphylococcus aureus", "experiment": "Antimicrobial activity against Staphylococcus aureus ATCC 29213 at 200 ug/disk by standard agar diffusion assay", "type": "functional", "conditions": "read-out: IZ", "how_it_was_run": "as §1"}}, "note": "Activity calls are given as the source filed them. The rule behind the calls is not given here."}
{"molecule": "O=Cc1c(O)cccc1CCC(=O)O", "values": [{"measurement": "Activity", "setting": "Fusarium verticillioides", "value": "inactive"}, {"measurement": "Activity", "setting": "Aspergillus flavus", "value": "inactive"}, {"measurement": "zone of inhibition at 200 µg/disc", "setting": "Bacillus subtilis", "value": 22, "unit": "mm"}]}
{"molecule": "CC(O)C(O)CC1OC(=O)c2c(O)cccc21", "note": "(centres undefined)", "values": [{"measurement": "Activity", "setting": "Fusarium verticillioides", "value": "inactive"}, {"measurement": "Activity", "setting": "Aspergillus flavus", "value": "inactive"}]}
{"molecule": "CC1(O)C(=O)C=Cc2c1ccc(O)c2CO", "note": "(centres undefined)", "values": [{"measurement": "Activity", "setting": "Fusarium verticillioides", "value": "inactive"}, {"measurement": "Activity", "setting": "Aspergillus flavus", "value": "inactive"}]}
{"molecule": "CC(O)C(O)CC1OCc2c(O)cccc21", "note": "(mixture of isomers; 7a)", "values": [{"measurement": "Activity", "setting": "Fusarium verticillioides", "value": "inactive"}, {"measurement": "Activity", "setting": "Aspergillus flavus", "value": "inactive"}]}
{"molecule": "CC(O)C(O)CC1OCc2c(O)cccc21", "note": "(mixture of isomers; 7b)", "values": [{"measurement": "Activity", "setting": "Fusarium verticillioides", "value": "inactive"}, {"measurement": "Activity", "setting": "Aspergillus flavus", "value": "inactive"}]}
{"molecule": "O=C(O)CC1OCc2c(O)cccc21", "note": "(racemic)", "values": [{"measurement": "Activity", "setting": "Fusarium verticillioides", "value": "inactive"}, {"measurement": "Activity", "setting": "Aspergillus flavus", "value": "inactive"}, {"measurement": "zone of inhibition at 200 µg/disc", "setting": "Bacillus subtilis", "value": 8, "unit": "mm"}]}
{"molecule": "O=C(O)CC1OC(=O)c2c(O)cccc21", "note": "(racemic)", "values": [{"measurement": "Activity", "setting": "Fusarium verticillioides", "value": "inactive"}, {"measurement": "Activity", "setting": "Aspergillus flavus", "value": "inactive"}]}
{"molecule": "COc1cc(O)c2c(c1)C(=O)[C@H]1C[C@](C)(O)[C@H](O)C[C@@H]1[C@H]2O", "note": "(relative stereo)", "values": [{"measurement": "Activity", "setting": "Fusarium verticillioides", "value": "inactive"}, {"measurement": "Activity", "setting": "Aspergillus flavus", "value": "inactive"}]}
{"molecule": "COc1cc(O)c2c(c1)C(=O)C1=C(C2=O)[C@H](O)[C@@H](O)[C@@](C)(O)[C@@H]1O", "note": "[ALTERSOLANOL A]", "values": [{"measurement": "Activity", "setting": "Fusarium verticillioides", "value": "inactive"}, {"measurement": "Activity", "setting": "Aspergillus flavus", "value": "inactive"}, {"measurement": "zone of inhibition at 200 µg/disc", "setting": "Bacillus subtilis", "value": 33, "unit": "mm"}, {"measurement": "zone of inhibition at 200 µg/disc", "setting": "Staphylococcus aureus", "value": 31, "unit": "mm"}]}
{"molecule": "C[C@H]1O[C@@H]2O[C@H]1C=Cc1cccc(O)c12", "note": "[CLADOACETAL A]", "values": [{"measurement": "Activity", "setting": "Fusarium verticillioides", "value": "inactive"}, {"measurement": "Activity", "setting": "Aspergillus flavus", "value": "inactive"}, {"measurement": "zone of inhibition at 200 µg/disc", "setting": "Staphylococcus aureus", "value": 13, "unit": "mm"}]}
{"molecule": "COc1cc(O)c2c(c1)C(=O)c1cc(C)c(O)cc1C2=O", "note": "[MACROSPORIN]", "values": [{"measurement": "Activity", "setting": "Fusarium verticillioides", "value": "inactive"}, {"measurement": "Activity", "setting": "Aspergillus flavus", "value": "inactive"}, {"measurement": "zone of inhibition at 200 µg/disc", "setting": "Bacillus subtilis", "value": 23, "unit": "mm"}, {"measurement": "zone of inhibition at 200 µg/disc", "setting": "Staphylococcus aureus", "value": 20, "unit": "mm"}]}
